Experiment: Toxicity liver stage against HepG2, at 10uM
Type: cell-based
Parameters: test concentration 10 uM, cell line HepG2-A16-CD81EGFP
Conditions: human, HepG2-A16-CD81EGFP cells; read-out: INHIBITION
Procedure, shortened: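 Uninfected HepG2-A16-CD81EGFP cells, 3 × 10^3 per well, 1536-well, plated on prespotted compound at 10 μM final, parasite-free screening media added to match infected plates; puromycin 10 μM positive, DMSO 0.5% negative; run in parallel with 48 h PbLuc assay at 37 °C, 5% CO2; viability by CellTiter-Glo luminescence, normalized to controls.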

Row | SMILES | cytotoxicity at 10 µM [%]
1 | Cn1ccnc1CCNS(=O)(=O)c1cccnc1 | 10.7
2 | CC(=O)N1N=C(c2ccccc2)OC1C(=O)N(C)CCc1ccccc1 (stereo unspecified) | 3.54
3 | COc1ccc2nnc(CCCC(=O)Nc3nc4c(s3)CCC4)n2n1 | -5.01
4 | CC1CCN(C(=O)CSc2nc3c(cnn3CCO)c(=O)[nH]2)CC1 | 7.98
5 | Cc1ccnc(OCC(=O)N2CCCC2)n1 | -10.2
6 | CN(CC1CC1)c1ccc2ccc(C(=O)NCCc3ccccc3)cn12 | -1.83
7 | CN(C)C(=O)N1CC2(CCN(S(=O)(=O)C3CC3)CC2)c2ccccc21 | -110
8 | COCc1cncc2c1CCN(C(=O)c1ccsc1)C2 | 2.43
9 | Cc1nocc1C(=O)N1CCCC2(CCN(c3cnn(C)c3)C2=O)C1 (stereo unspecified) | 2.43
10 | COCCn1ccc2c(cnc3nc(SC)nn32)c1=O | -17.4
11 | O=C(NC1CCCC1)N1CCCCC1c1nc(C2CC2)no1 (stereo unspecified) | -9.52
12 | Cc1nn(C)c2cnn(Cc3ccc(C(=O)NCC4CC4)o3)c12 | 6.06
13 | CCn1ccc(NC(=O)CCc2c(C)noc2C)n1 | 7.16
14 | Cc1nc(NCCc2ccccc2)cc(C(=O)N2CCOCC2)n1 | -3.01
15 | CCn1ccc(C(=O)NCCCN2CCOCC2)n1 | -7.9
16 | O=S(=O)(c1cn[nH]c1)N1CCC(O)(CN2CCOCC2)C1 (stereo unspecified) | 2.5
17 | O=C(c1ccncc1)N1CCCC(C2=Nc3ccccc3S(=O)(=O)N2)C1 (stereo unspecified) | 4.26
18 | CN(C)Cc1cnc(C2CN(C(=O)c3ccccc3Cl)CCO2)[nH]1 (stereo unspecified) | 1.07
19 | Cc1cc(O)cc(C2CCCN2C(=O)c2ccncc2)n1 (stereo unspecified) | 8.16
20 | Fc1ccc(Oc2nccnc2C2CCN(C3CCOCC3)CC2)cc1 | -2.5
21 | O=C(c1ccc(-c2cccs2)cc1F)N1CCN(CCO)CC1 | -47.3
22 | CC(=O)Nc1nc(COc2nc(C)no2)cs1 | -16.6
23 | O=C(NCCCn1ccnc1)C1COCC(=O)N1Cc1ccccc1 (stereo unspecified) | 12.3

Row | SMILES | cytotoxicity at 10 µM [%]
24 | Cc1ccc(C2CN(CCS(C)(=O)=O)CCO2)c(C)c1 (stereo unspecified) | 3.03
25 | CCOCCC(=O)NCCNc1nccc(C(F)(F)F)n1 | 2.88
26 | c1csc(N2CCN(c3ncnc4sccc34)CC2)n1 | 34.6
27 | COc1cc(CNc2cc(-c3ccoc3C)nn2CCO)ccc1F | -14.6
28 | C[S+]([O-])c1ccc(CNc2ccc(F)cc2OC(F)F)cc1 (stereo unspecified) | 0.752
29 | CC(C)CN(C(=O)Nc1cccc(C(=O)N(C)C)c1)C1CC1 | -15.2
30 | NS(=O)(=O)N1CCc2ccc(NC(=O)CCc3ccncc3)cc21 | 2.68
31 | COc1ccc(CN2CCN(CCn3ccnc3)CC2)cc1F | -8.88
32 | Cc1c(C(=O)N(C)CC(C)O)sc2nc(C(F)(F)F)ccc12 (stereo unspecified) | -0.943
33 | CN(CCN1CCOCC1)S(=O)(=O)CC1CCCC1 | 10.2
34 | CC(C)c1noc(CN(C)C(c2ccc(F)cc2)c2cccnc2)n1 (stereo unspecified) | 5.66
35 | CC(=O)N(C)c1nc(CN2CCN(c3nccs3)CC2)cs1 | -12.5
36 | O=C(Nc1cc(CSCCO)ccn1)c1ccc(Cl)o1 | -7.76
37 | CC1COCCN1Cc1noc(C(C)(C)C)n1 (stereo unspecified) | 5.67
38 | CCN(C(=O)C1Cc2cc(Cl)ccc2O1)C1CC1 (stereo unspecified) | 10.1
39 | CO[C@H]1CN(C(=O)OC(C)(C)C)CC1NCc1cc[nH]c1 (stereo partly specified) | -46.6
40 | CN(C)S(=O)(=O)c1ccc(CN2CCC(c3ccccc3)C2)o1 (stereo unspecified) | 17.5
41 | CC(C)CC(c1nc(-c2cnn(C)c2)no1)N1CCCCC1=O (stereo unspecified) | -42
42 | CCCc1nc(C(C)(C)NC(=O)c2ccnn2C)no1 | -10.5
43 | Cc1ccc(CNCCOc2ccc(S(C)(=O)=O)cc2)cc1 | -9.12
44 | Cn1nnc2cc(C(=O)N3CCCC3Cc3ccccc3)ccc21 (stereo unspecified) | -14.7
45 | Cn1ccnc1CN1CCc2c(COCC3CC3)nn(C)c2C1 | 8.68
46 | Cc1ccc2c(c1)C(N1CCOCC1)CC21CCNCC1 (stereo unspecified) | -116

Row | SMILES | cytotoxicity at 10 µM [%]
47 | CN1CCC(CO[C@H]2CN(C(=O)c3cccn3C)[C@@H]3COC[C@H]23)CC1 | -109
48 | c1ccc(OC[C@H]2CCC[C@]23CN(Cc2nccs2)CCO3)nc1 | 3.34
49 | CN1CCN(CC2CC2)C(=O)c2cnc(N3CC[C@@H](O)C3)nc21 | 2.19
50 | CC(C)CN(Cc1ccccn1)Cc1ccccc1C(=O)O | 2.51
51 | Nc1cc(C(=O)N2CCC(Oc3cccc(C(F)(F)F)c3)CC2)ccn1 | -7.03
52 | CCS(=O)(=O)c1ncc(CN2CCN(C)CC2)n1CCc1ccccc1 | 2.44
53 | Cc1nn(C)cc1C(=O)N1CCCn2nc(CN3CC[C@H](F)C3)cc2C1 | -7.88
54 | CCC1CN(C(=O)c2cc(C(C)=O)c(C)[nH]c2=O)CCN1C(C)C (stereo unspecified) | 6.03
55 | Cc1nc(CN2C[C@@H](NS(=O)(=O)N(C)C)[C@H](C(C)C)C2)cs1 | -6.04
56 | COCc1ncc(CN2CCN(C)C(=O)C2C)cn1 (stereo unspecified) | 1.31
57 | c1cncc(OCCCNC2COc3ccccc3C2)c1 (stereo unspecified) | -7.84
58 | c1cc(CN2CCC(CCn3cccn3)CC2)cc(Cn2cccn2)c1 | -1.58
59 | CN(CCN1CCCCC1=O)Cc1cc2cc3c(cc2[nH]c1=O)OCO3 | -6.21
60 | O=C(c1cccnc1)C1CCCN(c2nnc(C3CC3)o2)C1 (stereo unspecified) | 6.59
61 | CC(Nc1ncnc2sccc12)c1cnn(C)c1 (stereo unspecified) | -2.63
62 | Cc1nsc(NC(=O)NC2(CN3CCOCC3)CCCC2)n1 | 3.89
63 | CC1CCC(NCCCN2CCOCC2)CC1 (stereo unspecified) | -6.58
64 | CN1CCN(C(=O)c2cn3ccsc3n2)[C@H]2CS(=O)(=O)C[C@H]21 | -1.27
65 | Cc1nc(N)ncc1C(=O)N1CCCC(CCc2ccc(F)c(F)c2)C1 (stereo unspecified) | -4.51
66 | COCCNC(=O)c1cnc(C)nc1C | 24.5
67 | Cn1cc(CN(CC2(O)CNCCOC2)C2CCCCC2)cn1 (stereo unspecified) | 3.09
68 | Cc1cc(C(F)(F)F)nc(CNC(=O)CCC2CCCCN2C)n1 (stereo unspecified) | -59
69 | COCc1ncc(CN(CCN(C)C)Cc2ccc(C)s2)cn1 | -57.1

Row | SMILES | cytotoxicity at 10 µM [%]
70 | CCOC(=O)N1CCN(C(=O)c2ccc3ccn(C)c3c2)CC1 | -6.57
71 | CN1CCN(C[C@@H]2CN(C(=O)c3ccccc3C#N)C[C@@H]2CO)CC1 | -24.7
72 | COC(=O)c1cccc(S(=O)(=O)NC(=O)COC2CCCCC2)c1 | -10.1
73 | Cc1nc(C)n(CC2CCCN(Cc3cccc4c3OCCO4)C2)n1 (stereo unspecified) | -5.23
74 | Cc1ccc(C)c(NS(=O)(=O)c2cc3c(c(C(=O)O)c2)OCCO3)c1 | -0.882
75 | N#Cc1cccc(NC(=O)CCn2nc(-c3cccs3)oc2=O)c1 | -2
76 | Cc1cccc(CN2CCC(N(C)Cc3nnc(C4CC4)n3C)C2)c1 (stereo unspecified) | -6.04
77 | CN(C)c1cc(C(=O)N2CCCN(c3cccnn3)CC2)ccn1 | -8.19
78 | Cc1cc(OCC(=O)NS(=O)(=O)c2cccnc2)ccc1Cl | 0.544
79 | Cc1ccc(-c2noc(CN3CCc4cncnc4C3)n2)cc1 | 1.04
80 | Cc1cnn(CC2CCCCN2C(=O)c2ccccc2-n2cccn2)c1 (stereo unspecified) | -8.4
81 | COc1cc(Cl)ccc1C(=O)N1CCCC(c2cc(C)[nH]n2)C1 (stereo unspecified) | 72.5
82 | CC(NC(=O)CNCCn1cccn1)c1ccc2c(c1)CCCC2 (stereo unspecified) | -11.4
83 | FC(F)(F)COCCN1CCN(c2ccc3nncn3n2)CC1 | -7.77
84 | CC(C)c1nccn1C1CCCN(C(=O)c2cnc[nH]2)C1 (stereo unspecified) | -0.808
85 | Nc1nc(CN2CCOC(Cn3cncn3)C2)nc2ccccc12 (stereo unspecified) | -0.734
86 | c1cnnc(N2CCCC2CNCc2ccsc2)c1 (stereo unspecified) | -8.9
87 | Cc1ccc(C)c(OC2CCN(C(=O)c3ccc(C)[nH]c3=O)CC2)c1 | 2.87
88 | Cc1cccc(-c2noc(CN3CCCC(Cn4cncn4)C3)n2)c1 (stereo unspecified) | -3.51
89 | COc1ccc(C(=O)N2CCCCC2Cn2cccn2)c(F)c1 (stereo unspecified) | -5.38
90 | c1ccc(OCCCNCCn2cccn2)cc1 | -5.46
91 | O=C(NCCNc1cnccn1)C1CCN(C(=O)N2CCCC2)CC1 | -0.577
92 | CC(C(=O)N1CCN(c2cnccn2)CC1)n1cncn1 (stereo unspecified) | 8.37

Row | SMILES | cytotoxicity at 10 µM [%]
93 | CC(NC(=O)CN(C)S(C)(=O)=O)c1nnc2n1CCCCC2 (stereo unspecified) | -10.2
94 | CCc1nc(C2CCCN(C(=O)c3ccc4c(c3)nnn4C)C2)no1 (stereo unspecified) | -3.3
95 | COCCc1noc(CNCC2CCCN2c2cccnn2)n1 (stereo unspecified) | 4.33
96 | Cn1cnnc1C1CCCN(C(=O)NCCOc2ccccc2)C1 (stereo unspecified) | 7.48
97 | Cc1ccc(CN(Cc2[nH]cnc2C)C2CC(C)(C)NC(C)(C)C2)o1 | -3.3
98 | COc1ccc(CC(=O)N2CC[C@@H](OC)[C@@H]2Cc2cccnc2)cc1 | 8.48
99 | CN(C)C[C@H]1OC[C@@H]2CCN(S(=O)(=O)c3cccs3)C[C@@H]21 | 3.04
100 | Cn1cc(CN2CCC3(CC2)CCN(C(=O)c2cscn2)C3)cn1 | -2.45
101 | CCN1CC2(CC1=O)CN(Cc1ccncc1)CCN(C(=O)C(C)C)C2 (stereo unspecified) | -0.182
102 | Cc1cc(CN2CC[C@H]3[C@H]2CCN3CC(=O)N(C)C)oc1C | -5.6
103 | O=S(=O)(c1cccnc1)N1C[C@H]2CCC[C@@]2(COc2ccccn2)C1 | 7.05
104 | c1cc(CN2CCO[C@H]3[C@H](OCCN4CCCC4)CC[C@@H]32)ccn1 | -1.95
105 | O=C([C@@H]1CSCN1)N1CC2(CCNCC2)c2cc(Cl)ccc21 | 4.33
106 | COCCN1CCC2(CCN(Cc3ccc(OC)cc3)CC2)C1=O | 2.88
107 | CCCN1CCC[C@]2(CCC(=O)N2Cc2ccncc2)[C@H]1CC | -1.16
108 | Cn1cnc2c(-c3ccccc3)nc(C3CCNCC3)cc21 | -109
109 | Cc1ccc(CN2CC[C@H]3C[C@H](C(=O)N4CCCO4)O[C@@H]3C2)o1 | 7.11
110 | CCN(C)c1ncnc2c1CCN(Cc1ccncc1)CC2 | -10.7
111 | Cc1cnn(CCC(=O)N2C[C@@H]3CC[C@H]2CN(CC(=O)N(C)C)C3)c1 | -10
